Reference: ChEMBL document CHEMBL4665633, “Cereblon versus VHL: Hijacking E3 ligases against each other using PROTACs” (Bioorg Med Chem, 2019)
Active and inactive are the calls of the source. The rule behind the calls is not given here.

Assays:
Format in all cases: cell-based
[1] = biological target: T1, Protein cereblon/von Hippel-Lindau disease tumor suppressor (Homo sapiens, UniProt P40337+Q96SW2); assay: Protac activity at VHL/CRBN in HEK293 cells assessed as pVHL19 protein abundance at 1 uM after 4 hrs by Western blot analysis relative to DMSO
How it was run: (§1)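 HEK293 cells (DMEM, 10% FBS, penicillin/streptomycin, L-glutamine; 37 °C, 5% CO2; ≤30 passages) seeded at 1 × 10⁶ per well overnight, then treated with compound at 0.1% v/v final DMSO. Cells were lysed in RIPA with protease inhibitors and benzonase, then clarified. Equal Bradford-quantified protein was immunoblotted for CRBN/VHL. Bands were normalised to β-tubulin and expressed as % of mean 0.1% DMSO vehicle.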
Target sequence in this assay (P40337 whole entry, looked up): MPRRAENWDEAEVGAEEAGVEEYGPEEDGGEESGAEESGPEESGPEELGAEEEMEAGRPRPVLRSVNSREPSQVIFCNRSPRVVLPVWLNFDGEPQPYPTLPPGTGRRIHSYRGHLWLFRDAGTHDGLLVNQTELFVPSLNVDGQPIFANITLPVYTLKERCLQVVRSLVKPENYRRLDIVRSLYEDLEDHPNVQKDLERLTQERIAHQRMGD
Target sequence in this assay (Q96SW2 whole entry, looked up): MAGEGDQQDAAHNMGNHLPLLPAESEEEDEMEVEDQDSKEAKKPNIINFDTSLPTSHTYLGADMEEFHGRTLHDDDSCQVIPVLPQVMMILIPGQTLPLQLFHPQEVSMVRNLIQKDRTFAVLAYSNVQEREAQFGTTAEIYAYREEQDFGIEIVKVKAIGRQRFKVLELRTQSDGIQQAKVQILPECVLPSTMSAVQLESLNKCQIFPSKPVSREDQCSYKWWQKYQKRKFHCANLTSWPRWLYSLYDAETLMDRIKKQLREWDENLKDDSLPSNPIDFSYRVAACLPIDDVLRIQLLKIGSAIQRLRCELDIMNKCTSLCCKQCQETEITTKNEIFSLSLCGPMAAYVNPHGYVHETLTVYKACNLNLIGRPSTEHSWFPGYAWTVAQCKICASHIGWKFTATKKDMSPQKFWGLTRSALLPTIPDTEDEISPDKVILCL

[2] = biological target: T1, Protein cereblon/von Hippel-Lindau disease tumor suppressor; assay: Protac activity at VHL/CRBN in HEK293 cells assessed as pVHL19 protein abundance at 1 uM after 12 hrs by Western blot analysis relative to DMSO; how it was run: as §1
Target sequence in this assay (P40337 whole entry, looked up): as the sequence (P40337 whole entry, looked up) above
Target sequence in this assay (Q96SW2 whole entry, looked up): as the sequence (Q96SW2 whole entry, looked up) above

[3] = biological target: T1, Protein cereblon/von Hippel-Lindau disease tumor suppressor; assay: Protac activity at VHL/CRBN in HEK293 cells assessed as pVHL30 protein abundance at 1 uM after 2 hrs by Western blot analysis relative to DMSO; how it was run: as §1
Target sequence in this assay (P40337 whole entry, looked up): as the sequence (P40337 whole entry, looked up) above
Target sequence in this assay (Q96SW2 whole entry, looked up): as the sequence (Q96SW2 whole entry, looked up) above

[4] = biological target: T1, Protein cereblon/von Hippel-Lindau disease tumor suppressor; assay: Protac activity at VHL/CRBN in HEK293 cells assessed as pVHL30 protein abundance at 1 uM after 12 hrs by Western blot analysis relative to DMSO; how it was run: as §1
Target sequence in this assay (P40337 whole entry, looked up): as the sequence (P40337 whole entry, looked up) above
Target sequence in this assay (Q96SW2 whole entry, looked up): as the sequence (Q96SW2 whole entry, looked up) above

[5] = biological target: T1, Protein cereblon/von Hippel-Lindau disease tumor suppressor; assay: Protac activity at VHL/CRBN in HEK293 cells assessed as CRBN protein abundance at 1 uM after 8 hrs by Western blot analysis relative to DMSO; how it was run: as §1
Target sequence in this assay (P40337 whole entry, looked up): as the sequence (P40337 whole entry, looked up) above
Target sequence in this assay (Q96SW2 whole entry, looked up): as the sequence (Q96SW2 whole entry, looked up) above

[6] = biological target: T1, Protein cereblon/von Hippel-Lindau disease tumor suppressor; assay: Protac activity at VHL/CRBN in HEK293 cells assessed as CRBN protein abundance at 1 uM after 12 hrs by Western blot analysis relative to DMSO; how it was run: as §1
Target sequence in this assay (P40337 whole entry, looked up): as the sequence (P40337 whole entry, looked up) above
Target sequence in this assay (Q96SW2 whole entry, looked up): as the sequence (Q96SW2 whole entry, looked up) above

[7] = biological target: T1, Protein cereblon/von Hippel-Lindau disease tumor suppressor; assay: Protac activity at VHL/CRBN in HEK293 cells assessed as CRBN protein abundance at 1 uM after 24 hrs by Western blot analysis relative to DMSO; how it was run: as §1
[8] = biological target: T1, Protein cereblon/von Hippel-Lindau disease tumor suppressor; assay: Protac activity at VHL/CRBN in HEK293 cells assessed as pVHL19 protein abundance at 50 nM after 4 hrs by Western blot analysis relative to DMSO; how it was run: as §1
[9] = biological target: T1, Protein cereblon/von Hippel-Lindau disease tumor suppressor; assay: Protac activity at VHL/CRBN in HEK293 cells assessed as pVHL19 protein abundance at 10000 nM after 4 hrs by Western blot analysis relative to DMSO; how it was run: as §1
[10] = biological target: T1, Protein cereblon/von Hippel-Lindau disease tumor suppressor; assay: Protac activity at VHL/CRBN in HEK293 cells assessed as pVHL30 protein abundance at 10 nM after 4 hrs by Western blot analysis relative to DMSO; how it was run: as §1
[11] = biological target: T1, Protein cereblon/von Hippel-Lindau disease tumor suppressor; assay: Protac activity at VHL/CRBN in HEK293 cells assessed as pVHL30 protein abundance at 100 nM after 4 hrs by Western blot analysis relative to DMSO; how it was run: as §1
[12] = biological target: T1, Protein cereblon/von Hippel-Lindau disease tumor suppressor; assay: Protac activity at VHL/CRBN in HEK293 cells assessed as pVHL30 protein abundance at 1000 nM after 4 hrs by Western blot analysis relative to DMSO; how it was run: as §1
[13] = biological target: T1, Protein cereblon/von Hippel-Lindau disease tumor suppressor; assay: Protac activity at VHL/CRBN in HEK293 cells assessed as CRBN protein abundance at 5 nM after 4 hrs by Western blot analysis relative to DMSO; how it was run: as §1
[14] = biological target: T1, Protein cereblon/von Hippel-Lindau disease tumor suppressor; assay: Protac activity at VHL/CRBN in HEK293 cells assessed as CRBN protein abundance at 5000 nM after 4 hrs by Western blot analysis relative to DMSO; how it was run: as §1
[15] = biological target: T1, Protein cereblon/von Hippel-Lindau disease tumor suppressor; assay: Protac activity at VHL/CRBN in human HeLa cells assessed as pVHL30 protein abundance at 1 uM after 8 hrs by Western blot analysis relative to DMSO
How it was run: (§2)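 HeLa cells seeded overnight, then exposed to 1 µM compound (0.1% v/v DMSO final) over a time course. Cells were DPBS-washed and RIPA-lysed with protease inhibitors and benzonase; equal protein was loaded. Immunoblots for CRBN and VHL isoforms were quantified against β-tubulin and reported relative to the averaged 0.1% DMSO vehicle.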

[16] = biological target: T1, Protein cereblon/von Hippel-Lindau disease tumor suppressor; assay: Protac activity at VHL/CRBN in human HeLa cells assessed as pVHL19 protein abundance at 100 nM after 4 hrs by Western blot analysis relative to DMSO
How it was run: (§3)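 HeLa cells (5 × 10⁵, DMEM + 10% FBS, 37 °C, 5% CO₂, ≤30 passages) seeded overnight, then treated 4 h with compound at single or graded concentrations (0.1% v/v DMSO final). RIPA lysates equalised by Bradford; SDS-PAGE and anti-CRBN/anti-VHL immunoblots; bands normalised to β-tubulin and expressed as % of mean DMSO vehicle. DC₅₀ from fit of band intensity versus log[concentration].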

[17] = biological target: T1, Protein cereblon/von Hippel-Lindau disease tumor suppressor; assay: Protac activity at VHL/CRBN in human HeLa cells assessed as pVHL19 protein abundance at 10000 nM after 4 hrs by Western blot analysis relative to DMSO; how it was run: as §3
[18] = biological target: T1, Protein cereblon/von Hippel-Lindau disease tumor suppressor; assay: Protac activity at VHL/CRBN in human HeLa cells assessed as pVHL30 protein abundance at 100 nM after 4 hrs by Western blot analysis relative to DMSO; how it was run: as §3
[19] = biological target: T1, Protein cereblon/von Hippel-Lindau disease tumor suppressor; assay: Protac activity at VHL/CRBN in human HeLa cells assessed as pVHL30 protein abundance at 1000 nM after 4 hrs by Western blot analysis relative to DMSO; how it was run: as §3
[20] = biological target: T1, Protein cereblon/von Hippel-Lindau disease tumor suppressor; assay: Protac activity at VHL/CRBN in human HeLa cells assessed as CRBN protein abundance at 50 nM after 4 hrs by Western blot analysis relative to DMSO; how it was run: as §3
[21] = biological target: T1, Protein cereblon/von Hippel-Lindau disease tumor suppressor; assay: Protac activity at VHL/CRBN in human HeLa cells assessed as CRBN protein abundance at 500 nM after 4 hrs by Western blot analysis relative to DMSO; how it was run: as §3
[22] = biological target: T1, Protein cereblon/von Hippel-Lindau disease tumor suppressor; assay: Protac activity at VHL/CRBN in human HeLa cells assessed as CRBN protein abundance at 1000 nM after 4 hrs by Western blot analysis relative to DMSO; how it was run: as §3
[23] = biological target: T1, Protein cereblon/von Hippel-Lindau disease tumor suppressor; assay: Protac activity at VHL/CRBN in human HeLa cells assessed as hook effect at > 1 uM
[24] = biological target: T1, Protein cereblon/von Hippel-Lindau disease tumor suppressor; assay: Protac activity at VHL/CRBN in human HeLa cells assessed as induction of CRBN degradation after 4 hrs by Western blot analysis; how it was run: as §3
Target sequence in this assay (P40337 whole entry): as the sequence (P40337 whole entry, looked up) above
Target sequence in this assay (Q96SW2 whole entry): as the sequence (Q96SW2 whole entry, looked up) above

[25] = biological target: T1, Protein cereblon/von Hippel-Lindau disease tumor suppressor; assay: Protac activity at VHL/CRBN in human HeLa cells assessed as pVHL30 protein abundance at 10 nM after 4 hrs by Western blot analysis relative to DMSO; how it was run: as §3
[26] = biological target: T1, Protein cereblon/von Hippel-Lindau disease tumor suppressor; assay: Protac activity at VHL/CRBN in human HeLa cells assessed as pVHL19 protein abundance at 1 uM after 4 hrs by Western blot analysis relative to DMSO; how it was run: as §2
[27] = biological target: T1, Protein cereblon/von Hippel-Lindau disease tumor suppressor; assay: Protac activity at VHL/CRBN in human HeLa cells assessed as CRBN protein abundance at 1 uM after 4 hrs by Western blot analysis relative to DMSO; how it was run: as §2
[28] = biological target: T1, Protein cereblon/von Hippel-Lindau disease tumor suppressor; assay: Protac activity at VHL/CRBN in human HeLa cells assessed as induction of CRBN degradation at 10 nM after 4 hrs by Western blot analysis relative to control; how it was run: as §3
[29] = biological target: T1, Protein cereblon/von Hippel-Lindau disease tumor suppressor; assay: Protac activity at VHL/CRBN in human HeLa cells assessed as induction of CRBN degradation at 1 uM after 4 hrs by Western blot analysis relative to control; how it was run: as §3
[30] = biological target: T1, Protein cereblon/von Hippel-Lindau disease tumor suppressor; assay: Protac activity at VHL/CRBN in human HeLa cells assessed as induction of VHL degradation at 1 uM after 4 hrs by Western blot analysis; how it was run: as §3

**Q.** For `Cc1ncsc1-c1ccc(CNC(=O)[C@@H]2C[C@@H](O)CN2C(=O)[C@@H](NC(=O)COCCCCCOCCOCCCCCOCC(=O)NCCNc2cccc3c2C(=O)N(C2CCC(=O)NC2=O)C3=O)C(C)(C)C)cc1` (stereo partly specified), which Activity [1] is on record?
**A.** 101%

**Q.** What about the Activity [2] of the same compound?
**A.** 102%

**Q.** What about the Activity [3] of the same compound?
**A.** 87%

**Q.** What about the Activity [4] of the same compound?
**A.** 113%

**Q.** What about the Activity [5] of the same compound?
**A.** 2%

**Q.** And the Activity [6]?
**A.** 6%

**Q.** What about the Activity [7] of the same compound?
**A.** 6%

**Q.** What about the Activity [8] of the same compound?
**A.** 111%

**Q.** What about the Activity [9] of the same compound?
**A.** 106%

**Q.** What about the Activity [10] of the same compound?
**A.** 135%

**Q.** And the Activity [11]?
**A.** 124%

**Q.** And the Activity [12]?
**A.** 127%

**Q.** And the Activity [13]?
**A.** 102%

**Q.** And the Activity [14]?
**A.** 25%

**Q.** What about the Activity [15] of the same compound?
**A.** 116%

**Q.** And the Activity [16]?
**A.** 108%

**Q.** And the Activity [17]?
**A.** 124%

**Q.** And the Activity [18]?
**A.** 101%

**Q.** What about the Activity [19] of the same compound?
**A.** 125%

**Q.** What about the Activity [20] of the same compound?
**A.** 72%

**Q.** And the Activity [21]?
**A.** 33%

**Q.** And the Activity [22]?
**A.** 25%

**Q.** What about the Activity [23] of the same compound?
**A.** Active

**Q.** And the DC50 [24]?
**A.** 200 nM

**Q.** And the Activity [25]?
**A.** 64%

**Q.** And the Activity [26]?
**A.** 100%

**Q.** And the Activity [27]?
**A.** 19%

**Q.** And the Activity [28]?
**A.** 19%

**Q.** And the %max [29]?
**A.** 75%

**Q.** What about the Activity [29] of the same compound?
**A.** 64%

**Q.** And the Activity [30]?
**A.** inactive
